Source: PubChem
Only some compounds are listed: those with a hit (about 3.1% of all), similar ones and a draw of the others.
KCNK9 block: blocks the human KCNK9 two-pore domain potassium channel; Q9NPC2; HEK293 KCNK9, FluxOR thallium flux fluorescence; active compounds read low; B-score at 10 µM; hit rate 1.2% among 310,000;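 active means ratio B-score over 3 SD below the library mean, with starting fluorescence within 5 SD of its mean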;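 further: negative B-score means less thallium flux so channel inhibition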
hERG rescue: compounds protecting human hERG from proarrhythmic drug block. Q12809. CHO-hERG, FluxOR thallium flux, dofetilide IC70 present. activation (rescue from dofetilide block), less the hit threshold, % at 10 µM. hit rate 0.51% among 310,000. AID 1511;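 active means activation above the mean of controls blocked by dofetilide plus 5 SD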;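 further: thallium influx through hERG after potassium depolarization seen as dye fluorescence rise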
KCNQ1 act: human KCNQ1 channel potentiation or activation. P51787. CHO-K1 KCNQ1, thallium flux FluxOR fluorescence; active compounds read high. B-score at 10 µM. hit rate 0.35% among 310,000;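 active means fluorescence ratio B-score, a plate-corrected score, at least three library SD, with initial intensity B-score within 5 SD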
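Assay system: CHO-K1 cells stably expressing KCNQ1; Medium: assay buffer with matched DMSO; Also added: K+/Tl+ depolarizing stimulus; Dosing: single dose; Timing: dye 90 min, compound 20 min, room temperature; Measured by: kinetic FluxOR thallium fluorescence, 10-s 1-Hz baseline, 110-s post-stimulus read; Read-out: peak-minus-minimum fluorescence over initial fluorescence, negative-control normalized, B-scored.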
KCNQ1 inh: inhibitors of human KCNQ1 potassium channel; B-score at 10 µM; hit rate 1.3% among 310,000; P51787; CHO-K1 KCNQ1, FluxOR thallium flux fluorescence; active compounds read high; AID 2642;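 active means compounds whose thallium flux B-score, printed positive for inhibition, exceeds three library SD while starting fluorescence stays within three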;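 further: channel opened by potassium depolarization with thallium stimulus after 20 min compound exposure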
KCNK3 block: human KCNK3 channel inhibition, primary screen. O14649. CHO-KCNK3 thallium flux, FluxOR fluorescence; active compounds read low. B-score at 10 µM. hit rate 0.84% among 340,000;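 active means B-score under library mean minus 4 SD, starting fluorescence ratio at most library mean plus 5 SD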;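 further: more negative B-score means stronger inhibition of thallium flux through KCNK3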
Target sequence (O14649 whole entry, looked up): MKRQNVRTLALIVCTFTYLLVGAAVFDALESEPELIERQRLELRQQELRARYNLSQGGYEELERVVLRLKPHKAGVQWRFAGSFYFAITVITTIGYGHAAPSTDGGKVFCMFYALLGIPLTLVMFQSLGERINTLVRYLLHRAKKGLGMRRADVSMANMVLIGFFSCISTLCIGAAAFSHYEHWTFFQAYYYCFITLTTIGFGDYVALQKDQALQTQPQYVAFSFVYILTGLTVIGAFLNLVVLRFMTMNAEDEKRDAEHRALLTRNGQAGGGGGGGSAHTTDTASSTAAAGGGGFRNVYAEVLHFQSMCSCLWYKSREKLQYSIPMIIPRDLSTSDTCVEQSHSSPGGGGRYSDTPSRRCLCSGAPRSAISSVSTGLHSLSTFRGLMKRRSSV
KCNK9 inh conf: human KCNK9 inhibitor confirmation; hit rate 43% among 4,900; AID 492992; HEK293 KCNK9 cells, FluxOR thallium flux fluorescence; shares compounds with KCNK9 block; inhibition, % at 10 µM;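 active means thallium signal inhibited by more than 5 SD of the compound-free buffer control wells, on both duplicate plates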;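 further: 0% = assay buffer control wells without compound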
Kir2-1 spec: mouse Kir2.1 off-target activity of KCNK9 modulators; shares compounds with KCNK9 block; Kir2.1 cells, FluxOR thallium flux fluorescence; inhibition, % at 10 µM; hit rate 4% among 4,900; AID 492993;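 active means thallium signal drop more than 5 SD beyond the mean of the no-compound control wells, seen in both duplicate plates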;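 further: signal is fluorescence rise after thallium addition divided by baseline fluorescence; plate controls were assay buffer only for no effect and full block by chlorpromazine control for full effect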
KCNK9 uninduced: second counter-screen for KCNK9 modulators: effect in non-induced cells; shares compounds with KCNK9 block; non-induced KCNK9-HEK293, FluxOR thallium flux; inhibition, % at 10 µM; hit rate 40% among 4,900; AID 492997;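 active means thallium signal drop beyond 5 SD of the untreated control mean, on both duplicate plates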;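 further: plate controls were buffer only IC0 wells for no effect and SID17386958 at its maximal inhibitory level for full effect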
The depositor's hits bear a star; i = inactive; x = no result shown.

SMILES | KCNK9 block | hERG rescue | KCNQ1 act | KCNQ1 inh | KCNK3 block | KCNK9 inh conf | Kir2-1 spec | KCNK9 uninduced
CC(C)CC(O)(c1ccccc1)C(CN1CCOCC1)c1ccccc1 (centres undefined) | i | -6 | i | i | i | x | x | x
Cc1ccccc1C(=O)Oc1ccc2ccc(O)cc2c1 | i | -7 | i | i | i | x | x | x
CCN(CC)S(=O)(=O)c1ccc2c(c1)nc(SC(C)C(=O)NCC1CCCO1)n2CC (centres undefined) | i | -11 | i | i | i | i | i | i
COc1ccc(C2=Nc3ccc(C)cc3C(c3ccccc3)N2CC(=O)NN)cc1 (centres undefined) | i | -11 | i | i | i | x | x | x
COCCN1C(=O)Cc2c1nc(N)c1c(N)nc(N3CCN(c4ccc(F)cc4)CC3)c(C#N)c21 | i | -15 | i | i | i | x | x | x
CCC(=NCCc1c(C)[nH]c2ccccc12)C1=C(O)CC(c2ccccc2)CC1=O (centres undefined) | i | -6 | i | i | i | i | i | i
Cn1nc(NC(=O)CC23CC4CC(CC(C4)C2)C3)c2c(F)cccc21 | i | -4 | i | i | i | x | x | x
CCSc1ncccc1C(=O)N[C@@H](CCSC)C(=O)OC | i | -9 | i | i | i | x | x | x
COc1ccccc1CN1C[C@@H]2C[C@@H](c3[nH]c4c(C)cccc4c3C)N3CCC[C@@]23C1=O | i | -11 | i | i | i | x | x | x
Cc1nc2ccc(NC(=O)c3ccc([N+](=O)[O-])cc3)cc2s1 | i | -4 | i | i | i | i | i | i
Cc1ccc(NC2CCCN(C(=O)c3cccs3)C2)cc1C (centres undefined) | i | -11 | i | i | i | i | i | i
COC(=O)c1cc(NC(=O)C(C)c2ccc(CC(C)C)cc2)ccc1O (centres undefined) | i | -5 | i | i | i | i | i | i
c1ccc(C(c2nnnn2Cc2ccco2)N2CCN(c3nc4ccccc4s3)CC2)cc1 (centres undefined) | -8.2* | -11 | i | i | i | 42%* | i | 28%*
CCC(=O)/C=C1/Sc2ccccc2N1CC | i | -4 | i | i | i | x | x | x
COc1cccc2c1-c1c(C(=O)O)cccc1C2=O | i | -9 | i | i | i | i | i | i
CCNC(=S)N1CCC(C(O)(c2ccccc2)c2ccccc2)CC1 | i | -21 | i | i | i | x | x | x
O=C(NCCc1cccnc1)C1CCC(=O)N(Cc2ccc(Cl)cc2)C1 (centres undefined) | i | -10 | i | i | i | x | x | x
CCc1ccc(OCC(=O)c2c(O)c3ccccc3oc2=O)cc1 | i | -11 | i | i | i | x | x | x
C/C(=N/OC(=O)c1ccc(C)cc1)c1cccs1 | i | -7 | i | i | i | x | x | x
Cc1ccccc1N1C(=O)c2ccccc2C1O (centres undefined) | i | -3 | i | i | i | x | x | x
CCN(CC(=O)Nc1cc(Cl)ccc1C)C(=O)Cc1sc(C)nc1-c1ccc(F)cc1 | -9.8* | -15 | i | i | -9.7* | i | i | 30%*
O=C(CN1CCN(c2ccccc2)CC1)Nc1c(C(=O)C2CC2)oc2ccccc12 | -11* | -5 | i | i | i | 32%* | i | i
Cc1ccc(S(=O)(=O)N(C)C)cc1-n1c(SCC(=O)Nc2ccc(F)cc2)nc2ccccc2c1=O | -9.7* | -6 | i | i | i | 50%* | i | 24%*
CC(=O)c1cccc(NC(=O)c2cccc(NC(=O)c3ccco3)c2)c1 | i | -8 | i | i | i | x | x | x
Cc1cccc(CN2C(=O)[C@@H]3Cc4c([nH]c5ccccc45)C(C)(C)N3C2=O)c1 | i | -8 | i | i | i | i | i | i
SMILES | KCNK9 block | hERG rescue | KCNQ1 act | KCNQ1 inh | KCNK3 block | KCNK9 inh conf | Kir2-1 spec | KCNK9 uninduced
Cc1cc([N+](=O)[O-])nn1CC(=O)N1c2ccccc2CC1C (centres undefined) | i | 3 | i | i | i | x | x | x
CCCCCc1ccc(CC(=O)N2CCOCC2)cc1 | i | -1 | i | i | i | x | x | x
Cc1ccc([N+](=O)[O-])c(OCCN2CCNCC2)c1 | i | -2 | i | i | i | i | i | i
COc1ccc(S(=O)(=O)n2nc(OC(C)=O)cc2N(C(C)=O)C(C)=O)cc1 | i | -7 | i | i | i | x | x | x
COc1ccc(C(=Cc2ccccc2[N+](=O)[O-])C(=O)O)cc1 | x | x | x | x | i | x | x | x
COc1ccc(CCC(C)NC(=O)Cc2ccc(OC)c(OC)c2)c(OC)c1 (centres undefined) | i | 0 | i | i | i | x | x | x
CCOc1ccc(C(=O)NCC(=O)NNC(=O)CN(C)S(=O)(=O)c2ccc(Cl)cc2)cc1OCC | x | x | x | x | i | x | x | x
COc1ccc(C)cc1Nc1n[n+](C)c(-c2ccc(O)cc2O)s1 | i | -9 | i | i | i | x | x | x
CCC(=O)Nc1ccc(NC(=O)C23CC4CC(CC(C4)C2)C3)cn1 | i | -1 | i | i | i | x | x | x
Cc1ccc(NC(=O)N(Cc2cccs2)Cc2cc3cc4c(cc3[nH]c2=O)OCO4)cc1 | i | -12 | i | i | x | x | x | x
O=C(CCCSc1ccc(Cl)cc1)Nc1ccccc1O | i | -14 | i | 9* | i | i | i | i
O=C(OCCN(C1=NS(=O)(=O)c2ccccc21)c1ccccc1Cl)c1ccc(Cl)cc1 | -8.1* | -10 | i | i | i | 30%* | i | 30%*
O=C(NN1CCN(Cc2ccccc2Cl)CC1)c1ccc(Br)cc1 | i | -7 | i | i | i | x | x | x
COc1ccccc1C(c1nnnn1C(C)(C)C)N1CCN(C(=O)c2ccco2)CC1 (centres undefined) | -14* | -3 | i | i | i | 54%* | i | 46%*
COc1ccc(NS(=O)(=O)c2ccc(F)c(F)c2F)cc1S(=O)(=O)N1CCOCC1 | x | x | x | x | i | x | x | x
CCOC(=O)C1(CCCc2ccccc2)CCN(C2CCSCC2)CC1 | i | -13 | i | i | i | i | i | i
NC(=S)N=Nc1c(O)n(Cc2ccc(F)cc2)c2ccccc12 | i | -8 | i | i | i | x | x | x
